Test results published in ChEMBL document CHEMBL1122782, “Bulky amine analogues of ketoprofen: potent antiinflammatory agents” (J Med Chem, 1984).

Experiments:
Assay type in all cases: functional
[1] = system: Rattus norvegicus; experiment: Ulcerogenicity was measured in intestine during the 3 week adjuvant arthritis test, no of animals with ulcers out of 8 animals tested at 0.16 mM/kg (49.4 mg) was reported.
Procedure, shortened: (§1)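 Male Sprague-Dawley rats (200–230 g) were injected in the plantar tissue of one hind paw with 0.1 mL of 0.6% M. butyricum suspension in heavy mineral oil. Daily oral gavage began on the day of adjuvant injection and ran for the 21 days, with drug suspended in 1% gum tragacanth or a corn oil-water emulsion. At the end the rats were sacrificed and the small intestine and stomach were examined for ulcers. Results are given as animals with ulcers/animals tested.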

[2] = system: Rattus norvegicus; experiment: Ulcerogenicity was measured in stomach during the 3 week adjuvant arthritis test, no of animals with ulcers out of 8 animals tested at 0.16 mM/kg (49.4 mg) was reported.; procedure, shortened: as §1
[3] = system: Rattus norvegicus; experiment: Ulcerogenicity was measured in stomach during the 3 week adjuvant arthritis test, no of animals with ulcers out of 8 animals tested at 0.08 mM/kg (24.7 mg) was reported; procedure, shortened: as §1
[4] = system: Rattus norvegicus; experiment: Antiinflammatory efficacy is measured by the percent inhibition of paw volume during the 3 week adjuvant arthritis test at 0.08 mM/kg(24.7 mg)
Procedure, shortened: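 Male Sprague-Dawley rats (200–230 g) were used in groups of eight. Each received 0.1 mL of 0.6% M. butyricum in heavy mineral oil into the plantar tissue of one hind paw. Daily oral gavage in 1% gum tragacanth or corn oil-water emulsion began on the injection day and ran 21 days. Total hind paw volume was measured by mercury displacement, and inhibition was taken versus vehicle-treated adjuvant controls.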

[5] = system: Rattus norvegicus; experiment: The mean increase in paw volume was compared between drug treated groups and placebo to calculate the percent inhibition in rats at 0.02 mmol/kg by carrageenan Edema Assay; 30-39; details: Rattus norvegicus
[6] = species on record: Rattus norvegicus; experiment: Compound was evaluated for highest non-ulcerogenic dose (less than 50% ulcer incidence); details: read-out: ED50
Procedure, shortened: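 Taken from the 21-day adjuvant arthritis test in male Sprague-Dawley rats dosed orally each day from the day of adjuvant injection. Small intestines and stomachs were examined for ulceration at the end. The value is the highest dose giving less than 50% ulcer incidence.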

[7] = system: Rattus norvegicus; experiment: Antiinflammatory efficacy is measured by the weight gain in rats during the 3 week adjuvant arthritis test at 0.08 mM/kg(24.7 mg)
Procedure, shortened: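 Rats were adjuvant-injected (M. butyricum in mineral oil, one hind paw) or given a mineral-oil placebo. They were dosed by gavage daily for 21 days from the injection day, with vehicle only for both control groups, then weighed at the end. Weight gain % = (treated − adjuvant control)/(negative control − adjuvant control) × 100.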

[8] = system: Rattus norvegicus; experiment: The percent inhibition was calculated from the average differences in hind paw volume between the adjuvant injected controls and the adjuvant-injected medicated rats at 0.08 mmol/kg; 60-69; details: Rattus norvegicus
[9] = system: Rattus norvegicus; experiment: Ulcerogenicity was measured in intestine during the 3 week adjuvant arthritis test, no of animals with ulcers out of 8 animals tested at 0.08 mM/kg (24.7 mg) was reported
Procedure, shortened: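 In the 21-day adjuvant arthritis model, male Sprague-Dawley rats (200–230 g) received an M. butyricum mineral-oil suspension into one hind paw. They were dosed daily by gavage from the day of injection. At the end of the study the rats were killed, and the small intestines were examined for ulcers. Results are given as the number of ulcerated animals over the number tested.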

[10] = system: Rattus norvegicus; experiment: Potency relative to phenylbutazone at 0.08 mM/kg
[11] = system: Rattus norvegicus; experiment: The mean increase in paw volume was compared between drug treated groups and placebo to calculate the percent inhibition in rats at 0.08 mmol/kg by carrageenan Edema Assay; 0-19
[12] = system: Rattus norvegicus; experiment: Antiinflammatory efficacy is measured by the weight gain in rats during the 3 week adjuvant arthritis test at 0.55 mM/kg (113 mg)
Procedure, shortened: (§2)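 Male Sprague-Dawley rats (200–230 g), eight per group, received 0.1 mL of 0.6% M. butyricum in heavy mineral oil (negative controls: mineral oil) into one hind-paw plantar tissue. Daily gavage in 1% gum tragacanth or corn oil-water emulsion began on the injection day, for 21 days. Weight gain is expressed as (treated − adjuvant control)/(negative control − adjuvant control) × 100.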

[13] = system: Rattus norvegicus; experiment: Antiinflammatory efficacy is measured by the weight gain in rats during the 3 week adjuvant arthritis test at 0.278 mM/kg (57.2 mg); procedure, shortened: as §2
[14] = system: Rattus norvegicus; experiment: The mean increase in paw volume was compared between drug treated groups and placebo to calculate the percent inhibition in rats at 0.08 mmol/kg by carrageenan Edema Assay; 50-59

CC(CN1CCOCC1)c1cccc(C(=O)c2ccccc2)c1 (stereo not given)
Ulcerogenic index [1]: 3
Ulcerogenic index [2]: 1
Ulcerogenic index [3]: 0
Inhibition [4]: 82%
inhibition in vivo at 20 µmol/kg [5]: 30%
highest non-ulcerogenic dose [6]: 8 µmol/kg
Weight gain [7]: 66%
inhibition in vivo at 80 µmol/kg [8]: 80%
Ulcerogenic index [9]: 1
Relative potency [10]: 8.6%

CC(CN1CCCC1CC1CCCCC1)c1cccc(C(O)c2ccccc2)c1 (stereo not given)
inhibition in vivo at 80 µmol/kg [11]: 0%

CC(C)Cc1ccc(C(C)C(=O)O)cc1 (stereo not given) [IBUPROFEN]
Weight gain [12]: 18%
highest non-ulcerogenic dose [6]: 210 µmol/kg
Weight gain [13]: 1%

CC(CN1C(C)CCCC1C)c1cccc(C(=O)c2ccccc2)c1 (stereo not given)
inhibition in vivo at 80 µmol/kg [14]: 50%
